Data as given in ChEMBL document CHEMBL3243929, “Cannabinoids. 2. Synthesis and central nervous system activities of some B-ring homocannabinoid derivatives and related lactones” (1977).
The source made the active and inactive calls. The calls are words filed in the database; no cut-off is given here.

Legend:
Rattus norvegicus [1] = test: CNS activity in po dosed rat assessed as increase in latency to kill by muricidal rat test; assay type: functional; conditions: read-out: MED
In short: (§1)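 Oral dosing in rats in the septal-lesioned and muricidal assays, with a 10 mg/kg po screening dose. Active compounds were titrated down to a minimum effective dose. Vehicle controls were given on the same injection-volume basis.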

Rattus norvegicus [2] = test: CNS activity in rat assessed as decrease in septal-lesioned-induced hyperactivity at 10 mg/kg, po by septal-lesioned rat test; assay type: functional, organism-based; parameters: dose 10 mg/kg; in short: as §1
Mus musculus [3] = test: CNS activity in po dosed mouse assessed as decrease in early exploratory behavior in activity cage; assay type: functional; conditions: read-out: MED
In short: (§2)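 Oral dosing in mice, with a 20 mg/kg po screening dose. Active compounds were titrated down to a minimum effective dose. Vehicle controls were given on the same injection-volume basis.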

Rattus norvegicus [4] = test: CNS activity in rat assessed as increase in latency to kill at 10 mg/kg, po by muricidal rat test; assay type: functional, organism-based; parameters: dose 10 mg/kg; in short: as §1
Mus musculus [5] = test: CNS activity in mouse assessed as decrease in early exploratory behavior in activity cage at 20 mg/kg, po; assay type: functional, organism-based; parameters: dose 20 mg/kg; in short: as §2
Rattus norvegicus [6] = test: CNS activity in po dosed rat assessed as decrease in septal-lesioned-induced hyperactivity by septal-lesioned rat test; assay type: functional; conditions: read-out: MED; in short: as §1

| Structure (SMILES) | minimal effective dose (Rattus norvegicus [1]) | Activity (Rattus norvegicus [2]) | minimal effective dose (Mus musculus [3]) | Activity (Rattus norvegicus [4]) | Activity (Mus musculus [5]) | minimal effective dose (Rattus norvegicus [6]) |
| --- | --- | --- | --- | --- | --- | --- |
| CCCCCCC(C)(C)c1cc(O)c2c(c1)OC(=O)CC1=C2CC(C)CC1 (centres undefined) | 5 mg/kg | inactive | 5 mg/kg | – | – | – |
| CCCCCCC(C)(C)c1cc(O)c2c(c1)OCC(C)(C)C1=C2CC(C)CC1 (centres undefined) | – | inactive | 20 mg/kg | inactive | – | – |
| CCCCCCC(C)(C)c1cc(O)c2c3c(c(=O)oc2c1)CCC(C)C3 (centres undefined) | – | inactive | – | inactive | inactive | – |
| CCCCCc1cc(O)c2c(c1)OC(C)(C)[C@@H]1CCC(C)=C[C@@H]21 [DRONABINOL] | 5 mg/kg | inactive | 10 mg/kg | – | – | – |
| CCCCCCC(C)(C)c1cc(O)c2c(c1)OC(C)(C)C1=C2CC(C)CC1 (centres undefined) | 0.62 mg/kg | – | 0.62 mg/kg | – | – | 1.25 mg/kg |
| CCCCCCC(C)(C)c1cc(O)c2c(c1)OCCC1=C2CC(C)CC1 (centres undefined) | 1.25 mg/kg | – | 1.25 mg/kg | – | – | 1.25 mg/kg |
| CCCCCCC(C)(C)c1cc(O)c2c(c1)OC(C)(C)CC1=C2CC(C)CC1 (centres undefined) | 2.5 mg/kg | inactive | 2.5 mg/kg | – | – | – |
| CCCCCCC(C)(C)c1cc(O)c2c(c1)OC(=O)C(C)(C)C1=C2CC(C)CC1 (centres undefined) | – | inactive | – | inactive | inactive | – |
